Only some compounds are listed: those with a hit (about 6.9% of all), similar ones and a draw of the others.
PTK2B oligo ant = Pyk2 (human) oligomerization antagonism; Q14289; Q293 cells, Pyk2 FERM NanoBiT luminescence; active compounds read low; z-score (the deposit names both 25 µM and 10 µM); hit rate 0.83% among 99,000;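 active = Z-score of -3 or lower, scaled per plate to the spread of control and sample wells; inactive = z-score above -3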;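 also: negative z-score means lost luminescence so less FERM oligomerization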
Target sequence (Q14289 whole entry, looked up): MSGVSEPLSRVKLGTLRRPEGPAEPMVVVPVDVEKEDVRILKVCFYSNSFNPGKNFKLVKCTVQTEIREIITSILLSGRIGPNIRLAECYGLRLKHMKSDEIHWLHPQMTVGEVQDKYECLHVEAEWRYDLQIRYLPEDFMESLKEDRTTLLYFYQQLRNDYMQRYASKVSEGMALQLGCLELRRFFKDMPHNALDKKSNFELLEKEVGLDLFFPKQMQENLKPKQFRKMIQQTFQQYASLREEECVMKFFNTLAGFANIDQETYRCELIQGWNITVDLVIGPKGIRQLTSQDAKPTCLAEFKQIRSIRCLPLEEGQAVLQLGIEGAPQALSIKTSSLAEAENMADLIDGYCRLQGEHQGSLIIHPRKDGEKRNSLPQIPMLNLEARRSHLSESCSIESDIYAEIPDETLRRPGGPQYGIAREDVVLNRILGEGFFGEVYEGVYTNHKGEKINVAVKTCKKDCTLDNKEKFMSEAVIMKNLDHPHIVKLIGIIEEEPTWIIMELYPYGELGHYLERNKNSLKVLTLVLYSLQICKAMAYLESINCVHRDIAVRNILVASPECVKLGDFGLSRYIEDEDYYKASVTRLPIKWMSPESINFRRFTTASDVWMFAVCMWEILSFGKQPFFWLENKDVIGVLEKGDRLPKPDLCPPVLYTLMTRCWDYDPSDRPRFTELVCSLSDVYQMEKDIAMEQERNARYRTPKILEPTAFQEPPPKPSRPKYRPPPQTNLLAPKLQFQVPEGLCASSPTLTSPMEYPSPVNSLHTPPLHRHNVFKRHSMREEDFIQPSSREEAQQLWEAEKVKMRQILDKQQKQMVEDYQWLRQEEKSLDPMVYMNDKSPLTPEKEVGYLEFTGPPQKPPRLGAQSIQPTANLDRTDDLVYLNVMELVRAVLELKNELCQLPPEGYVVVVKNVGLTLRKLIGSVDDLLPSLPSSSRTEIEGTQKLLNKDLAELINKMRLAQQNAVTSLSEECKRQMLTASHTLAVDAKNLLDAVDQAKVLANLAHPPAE
Candida biofilm = kills Candida albicans biofilms | hit rate 0.14% among 85,000 | inhibition, % at 6 µM | C. albicans biofilm + clotrimazole, Alamar Blue;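 active = inhibition above 20%; inactive = inhibition below 20%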;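 also: preformed 24 hr biofilms exposed to compound for 48 hr; 0% = biofilm without compound and 100% = blank killed by clotrimazole plus chlorhexidine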
PostGolgi ctrl = inhibits growth of the yeast control strain; efflux-deficient yeast background strain, growth absorbance A615, 16 h; inhibition, % at 10 µM; hit rate 5% among 98,000; AID 738
tolC growth inh = blocks growth of E. coli BW25113 tolC mutant; OD615; growth inhibition, % at 10 µM (by protocol); hit rate 2.2% among 65,000;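 active = growth inhibition at or above a cutoff equal to the mean over every tested compound plus 3 SD, cut at about 60% in these data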;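 also: growth measured after 20 h incubation at 37 °C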
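Test system – E. coli BW25113 ΔtolC::kan, tolC deletion mutant strain · Detection – OD at 615 nm · Buffer or medium – LB with kanamycin 50 µg/mL · Times – 20 h compound exposure of bacteria at 37 °C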
FAK blocker = blocks human focal adhesion kinase activity. hit rate 0.84% among 97,000. inhibition, %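 (tested at 7 µM)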. biochemical FAK kinase activity assay; in the data active = inhibition above about 19%;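 also: 0% = DMSO and 100% = reference compound high control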
PostGolgi yeast = growth inhibition of a yeast mutant, post-Golgi transport screen. AID 739. post-Golgi transport phenotypic cell assay. inhibition, % at 10 µM. hit rate 0.9% among 98,000;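 also: yeast cells grown in 1536-well plates; yeast grown about 18 h at 30C before absorbance read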
* marks the source's active call; other numbers are inactive results; . = not tested or not shown. Rule as the data show it, unless noted: active = inhibition above about 30%; inactive = the rest.

SMILES	PTK2B oligo ant	Candida biofilm	PostGolgi ctrl	tolC growth inh	FAK blocker	PostGolgi yeast
COc1ccc(Nc2nc(-c3cccs3)cs2)c(OC)c1	-0.53	3	2	.	1	-6
Cc1cc(C)cc(NC(=O)CCc2nc3ccccc3[nH]2)c1	0.84	.	21	.	0	-18
CC(C)(C)N(C(=O)Cn1nnc(-c2ccc(F)cc2)n1)C(C(=O)NC1CCCC1)c1ccncc1 (centres undefined)	-0.56	10	.	.	1	.
CCN(CC)c1nc(N)c2c(N)nc3c(c2c1C#N)CC(c1ccccc1)O3 (centres undefined)	-0.66	12	11	76*	1	5
Cc1c(C(=O)OC2CCCCC2)sc2nc[nH]c(=O)c12	-0.2	-3	59*	32	1	3
O=C(CN1CCN(Cc2ccccc2)CC1)NC(=O)NCc1ccco1	-0.3	6	15	-11	-5	-3
CCOC(=O)c1coc(CNC(=O)c2c(C)oc3c2CCCC3)c1	1.3	2	32*	9	-4	4
COc1cc(NC(=O)c2cc3nc(-c4ccccc4)cc(-c4ccccc4)n3n2)cc(OC)c1OC	-1.6	.	-14	.	-4	-4
O=C(CCC1N=C2c3ccccc3N=C(SCc3cccc(Cl)c3)N2C1=O)NCc1ccco1 (centres undefined)	-0.2	4	8	20	5	1
O=C(COC(=O)c1ccccc1C(=O)N1CCN(c2ccc(F)cc2)CC1)NCc1ccccc1	0.95	4	3	.	-3	8
CCn1c(CNc2ccc(Cl)cc2)nnc1SCCN1CCCCC1	0.37	3	.	.	-1	.
CCOc1cc(C)c(Cl)cc1S(=O)(=O)N(CC)CC	-0.03	10	3	25	-1	-18
CCOC(=O)c1nnc(-c2ccccc2)nc1Oc1ccccc1Cl	1.1	.	31*	.	-8	10
COc1cc(/C=C(/C#N)c2ccccc2)ccc1Oc1ccc([N+](=O)[O-])cn1	0.38	.	7	.	4	10
CCOC(=O)C1=C(CSc2nccn2C)NC(=O)NC1c1ccc2c(c1)OCO2 (centres undefined)	-0.21	3	9	3	4	0
NC(=O)CSc1nc(N)c2c3c(sc2n1)CCCCC3	-0.15	8	31*	6	.	6
CCOc1ccc(C(=O)C2CCN(CC(=O)Nc3ccccc3N3CCOCC3)CC2)cc1	-2.2	5	2	76*	-1	-11
CN1C(=O)/C(=C\c2ccccc2)Sc2ccc(C(=O)N3CCN(c4ccccn4)CC3)cc21	.	.	32*	.	6	4
Cc1cc(C)n(-c2ccc(C(=O)Nc3cc(C(F)(F)F)ccc3N3CCOCC3)cc2)n1	0.78	4	2	.	1	-6
CCn1c(O)c(/C=N/N=C/c2ccccc2)c2ccc(C3=NNC(=O)CC3)cc21	-2.3	1	48*	.	3	3
Cc1ccc(-c2nnc3sc(CCc4ccccc4)nn23)cc1	1.3	9	30*	67*	2	6
NC(N)=N/N=C/c1ccc(OCc2ccccc2)cc1	0.86	.	8	.	-2	3
CCc1c(C)nc2cc(-c3ccc(OC)c(OC)c3)nn2c1N1CCC(C)CC1	-0.38	2	6	.	-12	-4
CCOc1cc(/C=C2\C(=O)N(c3nc(-c4ccc(Br)cc4)cs3)N=C2c2ccccc2)ccc1O	-0.62	6	31*	.	3	1
Cc1ccccc1NC(=O)c1sc(Cl)nc1-c1ccccc1	0.96	.	39*	.	0	-10
SMILES	PTK2B oligo ant	Candida biofilm	PostGolgi ctrl	tolC growth inh	FAK blocker	PostGolgi yeast
Cc1nn(-c2ccccc2)c(C)c1/C=N/NC(=O)c1cc(C23CC4CC(CC(C4)C2)C3)[nH]n1	0.46	.	60*	.	5	-2
CCCCCn1c(SCCCC)nc2c1c(=O)[nH]c(=O)n2C	-1.4	7	33*	34	6	-8
Cc1ccccc1C(=O)NNC(=S)NC(=O)COc1ccccc1	1.9	.	25	.	-1	19
CCc1c(C)nc2cc(-c3ccc(OC)c(OC)c3)nn2c1N1CCCC1	-1.1	8	32*	10	19	-4
c1ccc(Cn2nnnc2C(c2cccs2)N2CCSCC2)cc1 (centres undefined)	-0.92	-3	8	31	3	2
N#CC1=C(N)C(C#N)(C#N)[C@H](c2ccoc2)[C@H]2CN(Cc3ccccc3)CC=C12	-0.06	8	7	20	2	-3
O=C(c1cccc(-c2nnc(-c3ccccc3)o2)c1)N1CCCCC1	0.1	5	31*	23	2	7
COc1ccc(CS(=O)(=O)/C(Cl)=C(/Cl)C(=O)Nc2ccc(OC)nc2)cc1	-1.3	5	65*	.	-1	29
Brc1ccc(-c2nnc3n2CCCCC3)cc1	0.55	6	-5	.	1	0
CCCCOc1ccc(-c2nnn(CC(=O)c3c[nH]c4ccccc34)n2)cc1	-0.12	-3	10	.	4	-5
CCN(Cc1cc2ccc(C)cc2[nH]c1=O)C(=O)c1ccncc1	.	3	44*	3	0	-12
Cc1cc(C)cc(C(=O)O/N=C(\N)c2ccc(Br)cc2)c1	0.36	5	30*	.	6	8
O=C(CN1CCOCC1)Nc1ccc(-c2nc3ccccc3[nH]2)cc1	1.3	.	9	-1	4	5
CC1CCCCC1NC(=O)c1ccc(S(=O)(=O)N2CCCC2)cc1 (centres undefined)	0.3	7	7	.	-2	-2
CS(=O)(=O)Nc1ccc(OCc2ccccc2)cc1	-0.04	4	31*	-8	1	2
CCOC(=O)/C(C#N)=C1/SC(CCO)C(=O)N1c1ccccc1 (centres undefined)	-0.16	9	-1	13	23*	4
CCOc1ccc(C(=S)N2CCOCC2)cc1OC	-0.66	1	.	.	0	.
N=c1n(Cc2ccccc2)c2ccccc2n1CC(O)COc1ccccc1 (centres undefined)	0.64	7	-9	63*	-1	-8
CCn1nccc1C(=O)Nc1ccc(Cl)cc1Cl	0.62	0	32*	0	3	9
CCOCCn1c(SCc2cccc(C)c2)nc2c1c(=O)[nH]c(=O)n2C	.	6	41*	13	-1	6
N#Cc1cn(-c2ccccc2)nc1-c1cc2ccccc2oc1=O	-0.84	2	-2	-6	2	36*
N#Cc1cc2sc3nnc(-c4ccncc4)n3c2cc1C#N	0.72	-3	37*	16	.	6
CC12CC3CC(C)(C1)CC(C(=O)NC1=NCCS1)(C3)C2	-0.11	6	38*	.	-1	-2
O=C(c1ccc(Cl)c(F)c1F)N1CCOCC1	0.33	9	21	.	1	11
O=C(OCn1ncc(Cl)c(Cl)c1=O)c1ccccc1Cl	0.85	.	25	.	-1	79*
CNC(=S)N1N=C(c2ccc(OC)cc2)CC1c1ccc(N(C)C)cc1 (centres undefined)	-0.2	.	3	.	7	-3
